PubChem BioAssay
The source made the active and inactive calls.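 How the source made its calls, unless noted: active means viability at or below 30% in both replicate assays; inconclusive means viability at or below 30% in just one of the two assays; inactive means the rest.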

assay: reduced viability of SK-BR-3 breast cancer cells – cell-based, 24 h, human, pilot screen (AID 572;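 active means viability at or below 10% of carrier control in both of two separate runs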;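 further: compound exposure lasted between 18 and 24 h rather than exactly 24 h; 100% = carrier-treated control wells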); conditions: SK-BR-3 viability, CellTiter-Glo luminescence, at 10 µM, stronger effect = lower value

SMILES | viability
O=C(O)c1[nH]nc2c1COc1ccccc1-2 | 93.5% (inactive)
O=C(Nc1ccc(Cl)cc1C(=O)Nc1ccncc1)c1ccco1 | 121% (inactive)
CCNC(=O)CC(=O)Nc1ccccc1C(=O)O | 104% (inactive)
COCCOC(=O)c1[nH]c2c(c1C)C(=O)CC(c1ccc(N(C)C)cc1)C2 (stereo not given) | 111% (inactive)
CCOC(=O)c1ccccc1NC(=O)N1CCn2c(C)ccc2C1CC (stereo not given) | 107% (inactive)
COc1ccc2[nH]c(=O)c(CN(C(=O)c3cccnc3)c3ccccc3OC)cc2c1 | 104% (inactive)
CC(=O)Nc1ccc(S(=O)(=O)Nc2nc3n(n2)C(c2ccccc2)CC(=O)N3)cc1 (stereo not given) | 99.5% (inactive)
CCOC(=O)CC1=C(C(=O)OCC)C(c2ccc(C)o2)C(C#N)=C(N)O1 (stereo not given) | 95% (inactive)
COc1ccc(S(=O)(=O)N2CCOCC2)cc1C(=O)Nc1cc(C)on1 | 102% (inactive)
COC(=O)c1ccccc1NC(=O)C1CC(=O)N(c2ccccc2)C1 (stereo not given) | 122% (inactive)
Cn1c(SCC(N)=O)nnc1C1CCN(S(=O)(=O)c2ccccc2C(F)(F)F)CC1 | 114% (inactive)
C=CCc1cc(OC)ccc1OCC(O)CN1CCN(c2ccc(OC)cc2)CC1 (stereo not given) | 82.5% (inactive)
O=C(Nc1nnc(COc2ccc(F)cc2)s1)c1cccs1 | 107% (inactive)
CC(C)(C)n1nnnc1CN1CCC(NC(=O)NC2CCCCC2)CC1 | 95% (inactive)
C=CCn1c(Cc2cccs2)nnc1SCC(=O)Nc1ccc(OC)c(OC)c1 | 108% (inactive)
CC(C)(C)c1cc(C(=S)N2CCN(CCO)CC2)cc(C(C)(C)C)c1O | 123% (inactive)
COc1cccc(-c2nnc3sc(-c4ccc(C)cc4)nn23)c1 | 103% (inactive)
O=C(CSc1ncn[nH]1)c1ccco1 | 120% (inactive)
Cc1ccccc1C(=O)Nc1c(C(=O)N2CCCC2)cnn1-c1ccccc1 | 112% (inactive)
CCCS(=O)(=O)Nc1c(C(=O)O)[nH]c2ccccc12 | 94.5% (inactive)

SMILES | viability
CCOC(=O)Nc1sc(=S)n(C)c1C | 92.5% (inactive)
CC1(C)C(=O)Nc2ccccc2N1C(=O)COC(=O)Cn1cnc2ccccc2c1=O | 110% (inactive)
O=C(CNC(=O)c1ccccc1C(=O)O)c1ccccc1 | 128% (inactive)
Cc1ccc(F)cc1NC(=O)Cc1nn(C)c(=O)c2ccccc12 | 96.5% (inactive)
CCN1CCN(C(=O)c2ccc3c(=O)n(C4CCCC4)c(=S)[nH]c3c2)CC1 | 85.5% (inactive)
O=C(NC1CCS(=O)(=O)C1)N1CCCCC1 (stereo not given) | 102% (inactive)
COc1ccc(NC(=O)CCCN2C(=O)C3C4C=CC(C4)C3C2=O)c(OC)c1 (stereo not given) | 110% (inactive)
COc1ccc(S(=O)(=O)N(C)c2ccc(C(=O)N3CCOCC3)cc2)cc1 | 79.5% (inactive)
Cc1cccc(NC(=O)Cn2c(=O)n(C)c3ccccc32)c1 | 100% (inactive)
CC1(C)Cc2c(sc3ncnc(N)c23)CO1 | 116% (inactive)
Cn1c(=O)c(-c2ccccc2)nn2c3ccccc3nc12 | 82.5% (inactive)
COc1cccc(NC(=O)NC2(C(F)(F)F)Oc3ccccc3O2)c1 | 91.5% (inactive)
COc1ccc2nc3oc(C(=O)NC4CCN(Cc5ccccc5)CC4)cc3cc2c1 | 76.5% (inactive)
Cc1ccc(S(=O)(=O)N2CCN(C(=O)CN3C(=O)NC4(CCOc5ccccc54)C3=O)CC2)cc1 (stereo not given) | 98.5% (inactive)
O=S(=O)(c1cccc2nsnc12)N1CCN(c2ncccn2)CC1 | 87% (inactive)
Cc1ccc(C(=O)N2CCCC(c3nc4c(nnn4Cc4ccccc4)c(=O)[nH]3)C2)cc1 (stereo not given) | 80.5% (inactive)
O=C(C1CCN(S(=O)(=O)Cc2ccccc2)CC1)N1CCN(c2ncccn2)CC1 | 83% (inactive)
CCOc1ncccc1C(=O)OCC(=O)Nc1ncc(C(F)(F)F)cc1Cl | 99.5% (inactive)
O=C(Cn1ccc2ccccc2c1=O)Nc1ccc2c(c1)OCO2 | 104% (inactive)
Cn1nnnc1SCC(=O)NCc1ccco1 | 95% (inactive)

assay: HUVEC growth inhibition – cell-based, human, primary screen (AID 575); conditions: HUVEC proliferation, CellTiter-Glo luminescence, 72 h; at 10 µM; stronger effect = lower value;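 further: 100% = median of untreated cell wells with 0.1% DMSO on each plate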
Procedure, shortened: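 Timing: 72 h treatment at 37 °C; material: HUVEC primary cells; technique: CellTiter-Glo luminescence measuring cellular ATP; controls: vehicle and MePR control wells; measure: percent of median DMSO-control luminescence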

SMILES | viability
O=C(O)c1[nH]nc2c1COc1ccccc1-2 | 109% (inactive)
O=C(Nc1ccc(Cl)cc1C(=O)Nc1ccncc1)c1ccco1 | 70.1% (inactive)
CCNC(=O)CC(=O)Nc1ccccc1C(=O)O | 125% (inactive)
COCCOC(=O)c1[nH]c2c(c1C)C(=O)CC(c1ccc(N(C)C)cc1)C2 (stereo not given) | 91.1% (inactive)
CCOC(=O)c1ccccc1NC(=O)N1CCn2c(C)ccc2C1CC (stereo not given) | 103% (inactive)
COc1ccc2[nH]c(=O)c(CN(C(=O)c3cccnc3)c3ccccc3OC)cc2c1 | 90.8% (inactive)
CC(=O)Nc1ccc(S(=O)(=O)Nc2nc3n(n2)C(c2ccccc2)CC(=O)N3)cc1 (stereo not given) | 102% (inactive)
CCOC(=O)CC1=C(C(=O)OCC)C(c2ccc(C)o2)C(C#N)=C(N)O1 (stereo not given) | 107% (inactive)
COc1ccc(S(=O)(=O)N2CCOCC2)cc1C(=O)Nc1cc(C)on1 | 102% (inactive)
COC(=O)c1ccccc1NC(=O)C1CC(=O)N(c2ccccc2)C1 (stereo not given) | 114% (inactive)
Cn1c(SCC(N)=O)nnc1C1CCN(S(=O)(=O)c2ccccc2C(F)(F)F)CC1 | 112% (inactive)
C=CCc1cc(OC)ccc1OCC(O)CN1CCN(c2ccc(OC)cc2)CC1 (stereo not given) | 89% (inactive)
O=C(Nc1nnc(COc2ccc(F)cc2)s1)c1cccs1 | 60% (inactive)
CC(C)(C)n1nnnc1CN1CCC(NC(=O)NC2CCCCC2)CC1 | 97% (inactive)
C=CCn1c(Cc2cccs2)nnc1SCC(=O)Nc1ccc(OC)c(OC)c1 | 89.6% (inactive)
CC(C)(C)c1cc(C(=S)N2CCN(CCO)CC2)cc(C(C)(C)C)c1O | 94.7% (inactive)
COc1cccc(-c2nnc3sc(-c4ccc(C)cc4)nn23)c1 | 57% (inactive)
O=C(CSc1ncn[nH]1)c1ccco1 | 95.9% (inactive)
Cc1ccccc1C(=O)Nc1c(C(=O)N2CCCC2)cnn1-c1ccccc1 | 106% (inactive)
CCCS(=O)(=O)Nc1c(C(=O)O)[nH]c2ccccc12 | 83.9% (inactive)

SMILES | viability
CCOC(=O)Nc1sc(=S)n(C)c1C | 104% (inactive)
CC1(C)C(=O)Nc2ccccc2N1C(=O)COC(=O)Cn1cnc2ccccc2c1=O | 110% (inactive)
O=C(CNC(=O)c1ccccc1C(=O)O)c1ccccc1 | 100% (inactive)
Cc1ccc(F)cc1NC(=O)Cc1nn(C)c(=O)c2ccccc12 | 74.1% (inactive)
CCN1CCN(C(=O)c2ccc3c(=O)n(C4CCCC4)c(=S)[nH]c3c2)CC1 | 82.9% (inactive)
O=C(NC1CCS(=O)(=O)C1)N1CCCCC1 (stereo not given) | 103% (inactive)
COc1ccc(NC(=O)CCCN2C(=O)C3C4C=CC(C4)C3C2=O)c(OC)c1 (stereo not given) | 82% (inactive)
COc1ccc(S(=O)(=O)N(C)c2ccc(C(=O)N3CCOCC3)cc2)cc1 | 94.4% (inactive)
Cc1cccc(NC(=O)Cn2c(=O)n(C)c3ccccc32)c1 | 100% (inactive)
CC1(C)Cc2c(sc3ncnc(N)c23)CO1 | 96.6% (inactive)
Cn1c(=O)c(-c2ccccc2)nn2c3ccccc3nc12 | 90.8% (inactive)
COc1cccc(NC(=O)NC2(C(F)(F)F)Oc3ccccc3O2)c1 | 69.1% (inactive)
COc1ccc2nc3oc(C(=O)NC4CCN(Cc5ccccc5)CC4)cc3cc2c1 | 57.5% (inactive)
Cc1ccc(S(=O)(=O)N2CCN(C(=O)CN3C(=O)NC4(CCOc5ccccc54)C3=O)CC2)cc1 (stereo not given) | 102% (inactive)
O=S(=O)(c1cccc2nsnc12)N1CCN(c2ncccn2)CC1 | 105% (inactive)
Cc1ccc(C(=O)N2CCCC(c3nc4c(nnn4Cc4ccccc4)c(=O)[nH]3)C2)cc1 (stereo not given) | 110% (inactive)
O=C(C1CCN(S(=O)(=O)Cc2ccccc2)CC1)N1CCN(c2ncccn2)CC1 | 115% (inactive)
CCOc1ncccc1C(=O)OCC(=O)Nc1ncc(C(F)(F)F)cc1Cl | 97.2% (inactive)
O=C(Cn1ccc2ccccc2c1=O)Nc1ccc2c(c1)OCO2 | 95.7% (inactive)
Cn1nnnc1SCC(=O)NCc1ccco1 | 91.8% (inactive)
